{
  "source": "the RNAGym collection of RNA variant scans (doi:10.1038/nmeth.2970)",
  "parents": {"B1": {"name": "NELF-E aptamer (parent)", "chain": "CCCAACGACUGCCGAGCGAGAUUACGCUUGAGCGCCCCACUGAGGAUGCCCACGGGCGAUUGGGGCACGG"}, "B2": {"name": "GFP aptamer (parent)", "chain": "GCUUCUGGACUGCGAUGGGAGCACGAAACGUCGUGGCGCAAUUGGGUGGGGAAAGUCCUUAAAAGAGGGCCACCACAGAAGC"}},
  "data": [
    {"variants_of": "B1", "assay": "HiTS-RAP", "conditions": "with NELF-E (Drosophila)", "in_short": "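Aptamer DNA templates carrying a T7 promoter and ter site were sequenced on an Illumina GAIIx flowcell, then transcribed in situ by T7 RNA polymerase and halted by GST-Tus (30 minutes, 37°C). Clusters were imaged after 30-minute room-temperature equilibration with NELF-E-mOrange at 0.064 to 1000 nM in HEPES binding buffer, and only the first binding curve was used. Intensities were normalised to sequencing intensity and averaged per sequence. Kd came from weighted Hill fits, keeping fits with variance below 1,000,000.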", "units": {"Kd": "nM"}, "values": [
      {"variant": "C17G G64A", "Kd": 6.78},
      {"variant": "A4G G48U", "Kd": 8.36},
      {"variant": "A4G U47G", "Kd": 7.07},
      {"variant": "U29G A59G", "Kd": 50.9},
      {"variant": "C9G G44A", "Kd": 17.8},
      {"variant": "U22G G26U", "Kd": 4.84},
      {"variant": "A19G U28C", "Kd": 9.82},
      {"variant": "G34A A52U", "Kd": 20.7},
      {"variant": "G14U C57U", "Kd": 5.72},
      {"variant": "U10G C33A", "Kd": 5.76},
      {"variant": "A39G U61C", "Kd": 8.88},
      {"variant": "A24G G64A", "Kd": 7.13},
      {"variant": "G18A A19C", "Kd": 6.3},
      {"variant": "G7A U41G", "Kd": 6.05},
      {"variant": "A8U G62U", "Kd": 10},
      {"variant": "C6G U61A", "Kd": 38.7},
      {"variant": "A21G U29G", "Kd": 5.79},
      {"variant": "G34C C35G", "Kd": 3.76},
      {"variant": "A5G C53U", "Kd": 4.59},
      {"variant": "A5U C6U", "Kd": 4.75},
      {"variant": "U22G A43G", "Kd": 22.8},
      {"variant": "U23G A39U", "Kd": 24.8},
      {"variant": "A19G A39G", "Kd": 9.35},
      {"variant": "A59G", "Kd": 47.9},
      {"variant": "G14A A39G", "Kd": 9.46},
      {"variant": "U29G U60C", "Kd": 11.4},
      {"variant": "A4G C27G", "Kd": 5.73},
      {"variant": "A8G C13A", "Kd": 6.62},
      {"variant": "C9U U10G", "Kd": 5.19},
      {"variant": "U29G G63A", "Kd": 11.4},
      {"variant": "C12G G42A", "Kd": 39.8},
      {"variant": "C9G G18U", "Kd": 6.65},
      {"variant": "A5G G42A", "Kd": 27.1},
      {"variant": "U23G G42A", "Kd": 60.7},
      {"variant": "U23G G58U", "Kd": 15.1},
      {"variant": "G16U", "Kd": 5.88},
      {"variant": "A4U G62A", "Kd": 13.5},
      {"variant": "A19G C57U", "Kd": 4.99},
      {"variant": "A24G G54U", "Kd": 7.49},
      {"variant": "U28G A39G", "Kd": 11.2},
      {"variant": "A4U U10C", "Kd": 6.91},
      {"variant": "A4U U10G", "Kd": 5.45},
      {"variant": "C6G", "Kd": 4.75},
      {"variant": "A52G C53U", "Kd": 6.67},
      {"variant": "U22G G55C", "Kd": 7.26},
      {"variant": "C9G G64C", "Kd": 5.75},
      {"variant": "G20U G54A", "Kd": 20.1},
      {"variant": "G14A A19U", "Kd": 4.56},
      {"variant": "A5U A15G", "Kd": 5.49},
      {"variant": "A43G U60C", "Kd": 20.1},
      {"variant": "U10C U22G", "Kd": 5.75},
      {"variant": "U10G C50G", "Kd": 7.26},
      {"variant": "U10G A24G", "Kd": 5.18},
      {"variant": "G70A", "Kd": 4.46},
      {"variant": "U10G C37G", "Kd": 6.84},
      {"variant": "A8U U28G", "Kd": 7.11},
      {"variant": "A5U A52U", "Kd": 18.4},
      {"variant": "C13U U41G", "Kd": 5.56},
      {"variant": "U10G A31C", "Kd": 6.21},
      {"variant": "U29G G30C", "Kd": 5.14},
      {"variant": "U22G G65A", "Kd": 5.12},
      {"variant": "C12G A15G", "Kd": 6.14},
      {"variant": "A4G G20A", "Kd": 5.15},
      {"variant": "C6U A24G", "Kd": 5.94},
      {"variant": "U10G A39G", "Kd": 10.1},
      {"variant": "G11U A52G", "Kd": 3.84},
      {"variant": "U10G C25G", "Kd": 5.26},
      {"variant": "U22G C53U", "Kd": 4.04},
      {"variant": "C9G C51U", "Kd": 8.2},
      {"variant": "A19G A52U", "Kd": 19.5},
      {"variant": "G16U G55A", "Kd": 7.53},
      {"variant": "A19G C25G", "Kd": 5.29},
      {"variant": "U10C G55A", "Kd": 8.56},
      {"variant": "G7U C25G", "Kd": 5.61},
      {"variant": "A19G U22G", "Kd": 5.7},
      {"variant": "A8U U29C", "Kd": 6.56},
      {"variant": "C13G A52G", "Kd": 4.96},
      {"variant": "A4G G63A", "Kd": 15.1},
      {"variant": "U10A G14U", "Kd": 6.38},
      {"variant": "C12U U23G", "Kd": 5.04},
      {"variant": "C13G G55A", "Kd": 6.77},
      {"variant": "C9G C33U", "Kd": 5.9},
      {"variant": "A8U A43U", "Kd": 104},
      {"variant": "A8G U10A", "Kd": 5.37},
      {"variant": "C53U G64A", "Kd": 4.84},
      {"variant": "U23G U61G", "Kd": 6.91},
      {"variant": "U10G U22A", "Kd": 5.58},
      {"variant": "C13G A31U", "Kd": 5.78},
      {"variant": "U10G U61A", "Kd": 29.9},
      {"variant": "A46G", "Kd": 26.5},
      {"variant": "G14U U23G", "Kd": 6.29},
      {"variant": "G26A U41G", "Kd": 4.19},
      {"variant": "C13G C35U", "Kd": 14.4},
      {"variant": "A5U G55U", "Kd": 8.79},
      {"variant": "G11U A43G", "Kd": 45.8},
      {"variant": "A24G U28C", "Kd": 12.3},
      {"variant": "C9G G62U", "Kd": 10},
      {"variant": "G58U A59G", "Kd": 5.09},
      {"variant": "G11A G16U", "Kd": 6.64},
      {"variant": "G20U A21G", "Kd": 5.12},
      {"variant": "C33G G34U", "Kd": 5.51},
      {"variant": "C6G G55U", "Kd": 6.23},
      {"variant": "C9U U41G", "Kd": 5.98},
      {"variant": "G14U A19U", "Kd": 7.38},
      {"variant": "A24G G32U", "Kd": 6.57},
      {"variant": "G11A U23G", "Kd": 5.54},
      {"variant": "U10G A59G", "Kd": 57.3}
    ]},
    {"variants_of": "B2", "assay": "HiTS-RAP", "conditions": "with EGFP", "in_short": "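Aptamer templates containing a T7 promoter and ter site were sequenced on an Illumina GAIIx flowcell, transcribed in situ with T7 RNA polymerase and halted with GST-Tus for 30 minutes at 37°C. Clusters were imaged after 30 minutes at room temperature with EGFP-mOrange at 0.04 nM to 625 nM in fivefold steps. Kd was obtained from per-lane weighted Hill fits to decay-corrected, sequencing-normalised, per-sequence mean intensities, geometrically averaged over lanes. Three lanes entered that average, and non-rising sequences were given 125 nM.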", "units": {"Kd": "nM"}, "values": [
      {"variant": "A40G", "Kd": 4.95},
      {"variant": "A40U", "Kd": 21.7},
      {"variant": "U16C U59C", "Kd": 7.5},
      {"variant": "U16C A28G", "Kd": 4.74},
      {"variant": "A23G U34C", "Kd": 1.23},
      {"variant": "G25A C32U", "Kd": 13.6},
      {"variant": "G81U", "Kd": 4.53},
      {"variant": "G81C", "Kd": 14.1},
      {"variant": "G81A", "Kd": 5.44},
      {"variant": "A75G A77G", "Kd": 6.48},
      {"variant": "C58U C74U", "Kd": 5.94},
      {"variant": "A23G U31C", "Kd": 3.06},
      {"variant": "A26G", "Kd": 4.22},
      {"variant": "A27G A28G", "Kd": 4.44},
      {"variant": "A26G A41G", "Kd": 2.97},
      {"variant": "C37G", "Kd": 15.5},
      {"variant": "C73U C74U", "Kd": 7.64},
      {"variant": "C58G", "Kd": 29.1},
      {"variant": "U34G", "Kd": 6.01},
      {"variant": "U34C", "Kd": 24.2},
      {"variant": "U34A", "Kd": 30.6},
      {"variant": "C70G", "Kd": 43.1},
      {"variant": "A72G C73U", "Kd": 8.64},
      {"variant": "A52U", "Kd": "≥ 125"},
      {"variant": "A41G C74U", "Kd": 5.07},
      {"variant": "U31C", "Kd": 4.31},
      {"variant": "U31A", "Kd": 4.16},
      {"variant": "A20C", "Kd": "≥ 125"},
      {"variant": "A20G", "Kd": 8.28},
      {"variant": "C22U", "Kd": 9.58},
      {"variant": "C22A", "Kd": 13.8},
      {"variant": "C73A", "Kd": 8.52},
      {"variant": "G14A", "Kd": 7.34},
      {"variant": "G14C", "Kd": 25.1},
      {"variant": "A26G U31C", "Kd": 3.77},
      {"variant": "G36U", "Kd": "≥ 125"},
      {"variant": "C22U G68A", "Kd": 18},
      {"variant": "G30A G68A", "Kd": 31.8},
      {"variant": "A75C", "Kd": 26.6},
      {"variant": "A23U", "Kd": 11.2},
      {"variant": "A23C", "Kd": 13.2},
      {"variant": "G69U", "Kd": 3.44},
      {"variant": "C22U A28G", "Kd": 10.1},
      {"variant": "U34C A41G", "Kd": 2.74},
      {"variant": "A27G A40G", "Kd": 2.81},
      {"variant": "C24U C58U", "Kd": 2.39},
      {"variant": "G14A A28G", "Kd": 4.8},
      {"variant": "A20G G33A", "Kd": 49},
      {"variant": "A20G A23G", "Kd": 1.51},
      {"variant": "U31C U42C", "Kd": 19.5},
      {"variant": "C24U A27G", "Kd": 7.09},
      {"variant": "G78A", "Kd": 13.2},
      {"variant": "A27G A77G", "Kd": 4.47},
      {"variant": "G25A U31C", "Kd": 3.75},
      {"variant": "A41G U43C", "Kd": 12.7},
      {"variant": "G17C", "Kd": "≥ 125"},
      {"variant": "G17U", "Kd": 5.8},
      {"variant": "G17A", "Kd": "≥ 125"},
      {"variant": "A79U", "Kd": 7.52},
      {"variant": "A27G C58U", "Kd": 0.55}
    ]}
  ]
}
